Results as given in ChEMBL document CHEMBL1250446, “Novel targets for Huntington's disease in an mTOR-independent autophagy pathway” (Nat Chem Biol, 2008).
The source made the active and inactive calls. Residues, ends and D or L forms follow the SMILES beside them.

Assays:
SK-N-MC [1] = test: Cytotoxicity against human SK-N-MC cells expressing EGFP-HDQ74 at 1 uM after 48 hrs; format: cell-based
Danio rerio [2] = species on record: Danio rerio; test: Protection of neurodegeneration in zebrafish Huntington's disease model expressing EGFP-tagged huntingtin exon with EGFP-HDQ71 in rod photoreceptor assessed as induction of rhodopsin expression at 3 uM; format: functional, organism-based
Summary of the method: (§1)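 Zebrafish larvae dark-reared 3–9 d.p.f. with drug in E3, refreshed daily, then lysed in RIPA/DTT. Western blot with anti-rhodopsin (Zpr3, 1:1000), anti-Zpr1 and anti-EGFP antibodies; ECL detection.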

COS-7 [3] = test: Induction of autophagy in african green monkey COS7 cells expressing PLC-epsilon assessed as calpain activation at 2.5 uM after 30 mins by immunoblotting analysis; format: functional, cell-based; conditions: Chlorocebus aethiops
Summary of the method: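 Calpain activation in COS-7 after 30 min exposure, alongside 2.5 μM thapsigargin where applied; immunoblot of the active calpain small subunit.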

SK-N-SH [4] = test: Induction of autophagy in human SK-N-SH cells assessed as inhibition of Bay K8644-induced calpain activation; format: functional, cell-based
Summary of the method: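 SK-N-SH cells pretreated 15 min, then given 1 μM (±)-Bay K8644 for 4 h. The active calpain small subunit was detected by immunoblot.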

Danio rerio [5] = species on record: Danio rerio; test: Protection of neurodegeneration in zebrafish Huntington's disease model expressing EGFP-tagged huntingtin exon with EGFP-HDQ71 in rod photoreceptor assessed as induction of rhodopsin expression at 1 uM; format: functional, organism-based; summary of the method: as §1
SK-N-MC [6] = test: Induction of autophagy in Atg positive human SK-N-MC cells expressing EGFP-HDQ74 at 1 uM after 48 hrs; format: functional, cell-based
Mus musculus = species on record: Mus musculus; test: Induction of autophagy in Atg deficient mouse […] expressing EGFP-HDQ74 at 1 uM after 48 hrs; format: functional
SK-N-SH (Homo sapiens) [7] = test: Induction of autophagy in human SK-N-SH cells expressing EGFP-HDQ74 assessed as reduction in EGFP-HDQ74 aggregation at 1 uM after 48 hrs by densitometric analysis
COS-7 [8] = test: Induction of autophagy in african green monkey COS7 cells expressing EGFP-HDQ74/rheb assessed as reduction in EGFP-HDQ74 aggregation at 0.2 uM after 2 hrs; format: functional, cell-based; conditions: Chlorocebus aethiops
COS-7 [9] = test: Induction of autophagy in african green monkey COS7 cells expressing EGFP-LC3 assessed as increase in EGFP-LC3 vesicle at 0.2 uM after 2 hrs; format: functional, cell-based; conditions: Chlorocebus aethiops
Summary of the method: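 COS-7 transfected 4 h with EGFP-LC3, then exposed 2 h together with 2.5 μM thapsigargin. Each EGFP-positive cell was scored positive if it had >5 EGFP-LC3 vesicles. Blinded fluorescence microscopy; triplicate, at least twice.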

COS-7 [10] = test: Induction of autophagy in african green monkey COS7 cells assessed as increase in LC3-2 vesicle at 50 uM after 24 hrs by immunofluorescence assay; format: functional, cell-based; conditions: Chlorocebus aethiops
Summary of the method: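 Fixed COS-7 cells, after 24 h exposure, immunostained for LC3 with an anti-LC3 primary and Alexa-conjugated secondary; confocal imaging of LC3-positive vesicles.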

HeLa = test: Induction of autophagy in human HeLa cells expressing EGFP-LC3 assessed as increase in LC3-2 level at 50 uM in presence of 400 nM bafilomycin A1; format: functional, cell-based
Danio rerio [11] = species on record: Danio rerio; test: Protection of neurodegeneration in zebrafish Huntington's disease model expressing EGFP-tagged huntingtin exon with EGFP-HDQ71 in rod photoreceptor assessed as decrease in […] aggregation at 3 uM; format: functional, organism-based
Summary of the method: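 Transgenic zebrafish larvae raised in PTU to 3 d.p.f., then dark-reared 3–9 d.p.f. with drug in E3 medium (pH 7.2), refreshed daily. Fixed fish were cryosectioned at 12 μm and aggregates counted over 96 μm of the central eye. Means from 10 fish per group; ANOVA with Dunnett's test.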

Drosophila [12] = test: Protection of neurodegeneration in Drosophila Huntington's disease model assessed as induction autophagy at 2.5 mM; format: functional, organism-based
Summary of the method: (§2)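 Progeny reared on instant food with drug (from 0.5 M DMSO stock) or DMSO, at 25°C, 70% humidity, 12 h light/dark. Photoreceptors scored by pseudopupil technique 2 days after eclosion; paired t-test on experiment averages.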

SK-N-SH (Homo sapiens) [13] = test: Induction of autophagy in human SK-N-SH cells assessed as increase in LC3-2 level at 0.33 uM after 24 hrs by immunoblotting analysis
SK-N-SH [14] = test: Induction of autophagy in human SK-N-SH cells expressing EGFP-HDQ74/m-calpain assessed as inhibition of EGFP-HDQ74 aggregation at 1 uM after 48 hrs; format: functional, cell-based
Drosophila [15] = test: Protection of neurodegeneration in Drosophila Huntington's disease model assessed as induction autophagy at 1.25 mM; format: functional, organism-based; summary of the method: as §2
Danio rerio [16] = species on record: Danio rerio; test: Protection of neurodegeneration in zebrafish Huntington's disease model expressing EGFP-tagged huntingtin exon with EGFP-HDQ71 in rod photoreceptor assessed as decrease in […] aggregation at 3 uM
SK-N-SH [17] = test: Induction of autophagy in human SK-N-SH cells expressing EGFP-HDQ74 assessed as inhibition of Bay K8644-induced EGFP-HDQ74 aggregation at 1 uM after 48 hrs; format: functional, cell-based
Summary of the method: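 SK-N-SH cells transfected with EGFP-HDQ74 (LipofectAMINE PLUS, 4 h), then exposed alongside 1 μM (±)-Bay K8644. Proportion of EGFP-positive cells with aggregates scored at 48 h post-transfection by a blinded observer.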

Danio rerio [18] = species on record: Danio rerio; test: Protection of neurodegeneration in zebrafish Huntington's disease model expressing EGFP-tagged huntingtin exon with EGFP-HDQ71 in rod photoreceptor assessed as loss of rhodopsin expression at 3 uM
COS-7 [19] = test: Induction of autophagy in african green monkey COS7 cells assessed as increase in autophagosome at 50 uM after 24 hrs by electron microscopy; format: functional, cell-based; conditions: Chlorocebus aethiops
Summary of the method: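 COS-7 cells exposed 24 h, fixed, and examined by electron microscopy. Early and late autophagosome-like structures were counted per 50 cell profiles. Student's t-test; error bars are standard error of the mean.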

COS-7 [20] = test: Induction of autophagy in african green monkey COS7 cells expressing EGFP-HDQ74/rheb assessed as reduction in EGFP-HDQ74 aggregation at 50 uM after 48 hrs; format: functional, cell-based; conditions: Chlorocebus aethiops
PC-12 [21] = test: Induction of autophagy in undifferentiated rat stable inducible PC12 cells expressing EGFP-HDQ74 assessed as EGFP-HDQ74 clearance at 10 uM after 96 hrs by calpain activation assay; format: functional, cell-based
PC-12 [22] = test: Induction of autophagy in differentiated rat stable inducible PC12 cells expressing EGFP-HDQ74 assessed as EGFP-HDQ74 clearance at 10 uM after 96 hrs by calpain activation assay; format: functional, cell-based
PC-12 [23] = test: Induction of autophagy in undifferentiated rat stable inducible PC12 cells expressing A53T alpha-synuclein assessed as A53T alpha-synuclein clearance at 10 uM after 96 hrs by calpain activation assay; format: functional, cell-based
PC-12 [24] = test: Induction of autophagy in differentiated rat stable inducible PC12 cells expressing A53T alpha-synuclein assessed as A53T alpha-synuclein clearance at 10 uM after 96 hrs by calpain activation assay; format: functional, cell-based
COS-7 [25] = test: Induction of autophagy in african green monkey COS7 cells expressing EGFP-HDQ74 assessed as inhibition of PLC-epsilon overexpression-induced EGFP-HDQ74 aggregation at 50 uM after 48 hrs; format: functional, cell-based; conditions: Chlorocebus aethiops
COS-7 [26] = test: Induction of autophagy in african green monkey COS7 cells expressing EGFP-LC3 assessed as increase in EGFP-LC3 vesicle at 50 uM after 24 hrs; format: functional, cell-based; conditions: Chlorocebus aethiops
Danio rerio [27] = species on record: Danio rerio; test: Protection of neurodegeneration in zebrafish Huntington's disease model expressing EGFP-tagged huntingtin exon with EGFP-HDQ71 in rod photoreceptor assessed as induction of rhodopsin expression at 100 uM; format: functional, organism-based
Summary of the method: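 Zebrafish larvae dosed 3–9 d.p.f. in E3 medium (daily refresh, dark-reared), lysed in 80% RIPA/100 mM DTT with protease inhibitor for 1 h on ice. Proteins run on 10% SDS-PAGE and blotted with anti-rhodopsin (Zpr3, 1:1000), anti-Zpr1 and anti-EGFP; ECL detection.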

SK-N-SH [28] = test: Induction of autophagy in human SK-N-SH cells expressing EGFP-HDQ74 assessed as reduction in EGFP-HDQ74 aggregation at 500 uM after 48 hrs by densitometric analysis; format: functional, cell-based
COS-7 [29] = test: Induction of autophagy in african green monkey COS7 cells expressing EGFP-HDQ74/m-calpain assessed as decrease in EGFP-HDQ74 aggregation at 500 uM after 48 hrs; format: functional, cell-based; conditions: Chlorocebus aethiops
PC-12 [30] = test: Induction of autophagy in rat stable inducible PC12 cells expressing A53T alpha-synuclein assessed as A53T alpha-synuclein clearance at 500 uM after 24 hrs by densitometric analysis; format: functional, cell-based
Summary of the method: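 Inducible PC12 A53T α-synuclein (HA) cells induced with 1 μg/ml doxycycline for 48 h. Doxycycline then removed for 24 h with compound or DMSO. Remaining protein measured by anti-HA immunoblot, densitometry relative to actin.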

PC-12 [31] = test: Induction of autophagy in rat stable inducible PC12 cells assessed as increase in LC3-2 level at 500 uM after 24 hrs by immunoblotting analysis; format: functional, cell-based
Summary of the method: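 Stable inducible PC12 cells exposed 24 h; endogenous LC3-II measured by anti-LC3 immunoblotting, with densitometry relative to actin.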

Danio rerio [32] = species on record: Danio rerio; test: Protection of neurodegeneration in zebrafish Huntington's disease model expressing EGFP-tagged huntingtin exon with EGFP-HDQ71 in rod photoreceptor assessed as decrease in […] aggregation at 100 uM; format: functional, organism-based
Summary of the method: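 Transgenic zebrafish embryos kept in 0.1 mM PTU from 1 to 3 d.p.f. and screened by EGFP, then dark-reared 3–9 d.p.f. in compound in E3 medium (pH 7.2), refreshed daily. Fixed in 4% PFA, cryosectioned at 12 μm; aggregates counted over 96 μm of central eye. Mean of 10 fish; ANOVA with Dunnett test.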

PC-12 [33] = test: Induction of autophagy in rat stable inducible PC12 cells expressing A53T alpha-synuclein assessed as inhibition of PACAP-retarded A53T alpha-synuclein clearance at 500 uM after 24 hrs by densitometric analysis; format: functional, cell-based
Summary of the method: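 Inducible PC12 A53T α-synuclein line (doxycycline 1 μg/ml 48 h, then 24 h off-induction) treated 24 h with 100 nM PACAP with or without compound. Clearance measured by anti-HA immunoblot, densitometry relative to actin.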

COC(=O)C1=C(C)NC(C)=C([N+](=O)[O-])C1c1ccccc1C(F)(F)F (racemic)
inactive: Activity (Danio rerio [2]) | Activity (Mus musculus) | Activity (SK-N-SH (Homo sapiens) [7])
Toxic: Activity (SK-N-MC [1])
active: Activity (COS-7 [3]) | inhibition (SK-N-SH [4]) Dose-dependent effect | Activity (Danio rerio [5]) | Activity (SK-N-MC [6])

CO[C@H]1C[C@@H]2CC[C@@H](C)[C@@](O)(O2)C(=O)C(=O)N2CCCC[C@H]2C(=O)O[C@H]([C@H](C)C[C@@H]2CC[C@@H](O)[C@H](OC)C2)CC(=O)[C@H](C)/C=C(\C)[C@@H](O)[C@@H](OC)C(=O)[C@H](C)C[C@H](C)/C=C/C=C/C=C/1C
active: Activity (COS-7 [8]) | Activity (COS-7 [9])

CSCC[C@@H](C=O)NC(=O)[C@H](CC(C)C)NC(=O)[C@H](CC(C)C)NC(C)=O (Ac-Leu-Leu-Met-aldehyde)
active: Activity (COS-7 [10]) | Activity (HeLa)

COc1ccc(CCN(C)CCCC(C#N)(c2ccc(OC)c(OC)c2)C(C)C)cc1OC (stereo not given)
inactive: Activity (SK-N-SH [14]) | Activity (Mus musculus) | Activity (Danio rerio [18])
active: Activity (Danio rerio [11]) | Activity (Drosophila [12]) | Activity (SK-N-SH (Homo sapiens) [13]) | Activity (Danio rerio [2]) | Activity (Drosophila [15]) | Activity (Danio rerio [16]) | Activity (SK-N-MC [6]) | Activity (SK-N-SH [17]) | Activity (SK-N-SH (Homo sapiens) [7])

CCCC[C@@H](C=O)NC(=O)[C@H](CC(C)C)NC(=O)OCc1ccccc1
active: Activity (COS-7 [19]) | Activity (COS-7 [20]) | Activity (HeLa) | Activity (PC-12 [21]) | Activity (PC-12 [22]) | Activity (PC-12 [23]) | Activity (PC-12 [24]) | Activity (COS-7 [25]) | Activity (COS-7 [26])

C[C@H]1O[C@@H](n2cnc3c(N)ncnc32)C[C@@H]1O
active: Activity (Danio rerio [27]) | Activity (SK-N-SH [28]) | Activity (COS-7 [29]) | Activity (PC-12 [30]) | Activity (PC-12 [31]) | Activity (Danio rerio [32]) | Activity (PC-12 [33])
